Assay results: PubChem BioAssay AID504519 (The Scripps Research Institute Molecular Screening Center, 2011)
The source made the active and inactive calls.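 Rule for the calls: active = labelling ratio, compound over solvent, at most 0.5 for PAFAH2 while all off-target serine hydrolases stay above 0.5; inactive = the rest.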

Tests used:
Assay in all cases: SILAC ABPP target and off-target inhibition profile – LC-MS, BW5147 murine T cells, selectivity assay for PAFAH2 inhibitor project, late-stage follow-up (AID 504519)
[1] = tested on: LYPLA2; details: hits give low values
Method in brief: (§1)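 assay system = BW5147-derived mouse T-cell hybridoma, SILAC-labeled | buffer or medium = SILAC RPMI, light or heavy | dosing = test compound on light cells, DMSO vehicle on heavy cells, in situ | detection = MudPIT LC/LC-MS/MS after biotin enrichment | evaluation = Per-protein light/heavy peptide intensity ratio, 1 meaning no inhibition | control set = DMSO-treated heavy-labeled cells as in-sample reference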

[2] = tested on: LIPA; details: hits give low values
Method in brief: as §1

[3] = tested on: PPME1; details: hits give low values
Method in brief: as §1

[4] = tested on: FASN; details: hits give low values
Method in brief: as §1

[5] = tested on: IAH1; details: hits give low values
Method in brief: as §1

[6] = tested on: PAFAH1B3; details: hits give low values
Method in brief: as §1

[7] = tested on: ACOT1; details: hits give low values
Method in brief: as §1

[8] = tested on: ABHD6; details: hits give low values
Method in brief: as §1

[9] = tested on: SIAE; details: hits give low values
Method in brief: as §1

[10] = tested on: PREPL; details: hits give low values
Method in brief: as §1

[11] = tested on: FAM108A; details: hits give low values
Method in brief: as §1

[12] = tested on: LYPLA1; details: hits give low values
Method in brief: as §1

[13] = tested on: LYPLA3; details: hits give low values
Method in brief: as §1

[14] = tested on: PRCP; details: hits give low values
Method in brief: as §1

[15] = tested on: DPP4; details: hits give low values
Method in brief: as §1

[16] = tested on: ABHD10; details: hits give low values
Method in brief: as §1

[17] = tested on: APEH; details: hits give low values
Method in brief: as §1

[18] = tested on: SERHL; details: hits give low values
Method in brief: as §1

[19] = tested on: ABHD13; details: hits give low values
Method in brief: as §1

[20] = tested on: FAAH; details: hits give low values
Method in brief: as §1

[21] = tested on: DPP7; details: hits give low values
Method in brief: as §1

[22] = tested on: ACOT2; details: hits give low values
Method in brief: as §1

[23] = tested on: PNPLA6; details: hits give low values
Method in brief: as §1

[24] = tested on: ABHD12; details: hits give low values
Method in brief: as §1

[25] = tested on: BAT5; details: hits give low values
Method in brief: as §1

[26] = tested on: DDHD1; details: hits give low values
Method in brief: as §1

[27] = tested on: ACOT7; details: hits give low values
Method in brief: as §1

[28] = target: Prolyl endopeptidase (Mus musculus) (UniProt Q9QUR6); details: PREP, hits give low values
Sequence of Prolyl endopeptidase (Mus musculus) (Q9QUR6 whole entry, looked up): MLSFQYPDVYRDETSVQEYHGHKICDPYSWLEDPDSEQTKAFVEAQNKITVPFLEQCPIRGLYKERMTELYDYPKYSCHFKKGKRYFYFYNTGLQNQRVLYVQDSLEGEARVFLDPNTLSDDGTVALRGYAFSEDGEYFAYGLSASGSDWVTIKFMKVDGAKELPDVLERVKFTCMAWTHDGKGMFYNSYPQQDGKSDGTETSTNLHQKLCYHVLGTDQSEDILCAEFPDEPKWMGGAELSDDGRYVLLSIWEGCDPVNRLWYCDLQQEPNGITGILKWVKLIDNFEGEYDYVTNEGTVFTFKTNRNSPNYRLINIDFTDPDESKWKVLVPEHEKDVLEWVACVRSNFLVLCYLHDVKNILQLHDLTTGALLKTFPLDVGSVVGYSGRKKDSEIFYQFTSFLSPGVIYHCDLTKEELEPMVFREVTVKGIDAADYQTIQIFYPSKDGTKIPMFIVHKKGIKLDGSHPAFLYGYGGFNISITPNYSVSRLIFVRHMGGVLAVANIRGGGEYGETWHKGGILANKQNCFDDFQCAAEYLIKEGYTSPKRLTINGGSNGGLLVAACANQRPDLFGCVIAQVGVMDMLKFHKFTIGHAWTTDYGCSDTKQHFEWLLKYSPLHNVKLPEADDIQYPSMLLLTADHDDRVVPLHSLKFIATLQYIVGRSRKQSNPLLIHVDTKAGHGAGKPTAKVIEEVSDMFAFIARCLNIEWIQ
Method in brief: as §1

[29] = tested on: ABHD11; details: hits give low values
Method in brief: as §1

[30] = target: Platelet-activating factor acetylhydrolase 2, cytoplasmic (Mus musculus) (UniProt Q8VDG7); details: PAFAH2, hits give low values
Sequence of Platelet-activating factor acetylhydrolase 2, cytoplasmic (Mus musculus) (Q8VDG7 whole entry, looked up): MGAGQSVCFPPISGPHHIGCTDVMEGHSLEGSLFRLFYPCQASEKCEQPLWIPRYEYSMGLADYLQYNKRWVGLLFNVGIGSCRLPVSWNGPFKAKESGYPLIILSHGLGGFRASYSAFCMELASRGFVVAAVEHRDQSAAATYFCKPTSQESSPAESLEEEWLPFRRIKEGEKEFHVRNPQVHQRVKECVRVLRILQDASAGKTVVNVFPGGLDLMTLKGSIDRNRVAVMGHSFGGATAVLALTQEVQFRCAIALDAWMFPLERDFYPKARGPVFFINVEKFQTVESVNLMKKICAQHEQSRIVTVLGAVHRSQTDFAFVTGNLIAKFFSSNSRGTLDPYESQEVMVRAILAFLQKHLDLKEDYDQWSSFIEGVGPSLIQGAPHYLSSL
Method in brief: as §1

[31] = tested on: CTSA; details: hits give low values
Method in brief: as §1

[32] = tested on: LACTB; details: hits give low values
Method in brief: as §1

[33] = tested on: ESD; details: hits give low values
Method in brief: as §1

[34] = tested on: FAM108B1; details: hits give low values
Method in brief: as §1

[35] = tested on: PLA2G6; details: hits give low values
Method in brief: as §1

[36] = tested on: DPP9; details: hits give low values
Method in brief: as §1

[37] = tested on: FAM108C; details: hits give low values
Method in brief: as §1

[38] = tested on: PARL; details: hits give low values
Method in brief: as §1

[39] = tested on: PAFAH1B2; details: hits give low values
Method in brief: as §1

[40] = tested on: AADACL1; details: hits give low values
Method in brief: as §1

[41] = tested on: PNPLA7; details: hits give low values
Method in brief: as §1

[42] = tested on: DPP8; details: hits give low values
Method in brief: as §1

## O=C(N1CCCC1)n1ncc(-c2ccc(-c3ccccc3)cc2)n1
[1]
  SILAC ratio inhibitor/DMSO: 1.4 (inactive)
[2]
  SILAC ratio inhibitor/DMSO: 1.6 (inactive)
[3]
  SILAC ratio inhibitor/DMSO: 1.2 (inactive)
[4]
  SILAC ratio inhibitor/DMSO: 1.3 (inactive)
[5]
  SILAC ratio inhibitor/DMSO: 1.2 (inactive)
[6]
  SILAC ratio inhibitor/DMSO: 1.3 (inactive)
[7]
  SILAC ratio inhibitor/DMSO: 1.2 (inactive)
[8]
  SILAC ratio inhibitor/DMSO: 0.59 (inactive)
[9]
  SILAC ratio inhibitor/DMSO: 1.3 (inactive)
[10]
  SILAC ratio inhibitor/DMSO: 1.3 (inactive)
[11]
  SILAC ratio inhibitor/DMSO: 1.1 (inactive)
[12]
  SILAC ratio inhibitor/DMSO: 1.3 (inactive)
[13]
  SILAC ratio inhibitor/DMSO: 1.3 (inactive)
[14]
  SILAC ratio inhibitor/DMSO: 1.4 (inactive)
[15]
  SILAC ratio inhibitor/DMSO: 1.2 (inactive)
[16]
  SILAC ratio inhibitor/DMSO: 1.4 (inactive)
[17]
  SILAC ratio inhibitor/DMSO: 1 (inactive)
[18]
  SILAC ratio inhibitor/DMSO: 1.1 (inactive)
[19]
  SILAC ratio inhibitor/DMSO: 1.2 (inactive)
[20]
  SILAC ratio inhibitor/DMSO: 1.3 (inactive)
[21]
  SILAC ratio inhibitor/DMSO: 1.2 (inactive)
[22]
  SILAC ratio inhibitor/DMSO: 1.2 (inactive)
[23]
  SILAC ratio inhibitor/DMSO: 1.6 (inactive)
[24]
  SILAC ratio inhibitor/DMSO: 1.3 (inactive)
[25]
  SILAC ratio inhibitor/DMSO: 1.3 (inactive)
[26]
  SILAC ratio inhibitor/DMSO: 1.4 (inactive)
[27]
  SILAC ratio inhibitor/DMSO: 1.2 (inactive)
[28]
  SILAC ratio inhibitor/DMSO: 1.3 (inactive)
[29]
  SILAC ratio inhibitor/DMSO: 1.4 (inactive)
[30]
  SILAC ratio inhibitor/DMSO: 0
[31]
  SILAC ratio inhibitor/DMSO: 1.1 (inactive)
[32]
  SILAC ratio inhibitor/DMSO: 1.3 (inactive)
[33]
  SILAC ratio inhibitor/DMSO: 1 (inactive)
[34]
  SILAC ratio inhibitor/DMSO: 1.2 (inactive)
[35]
  SILAC ratio inhibitor/DMSO: 0.91 (inactive)
[36]
  SILAC ratio inhibitor/DMSO: 1.3 (inactive)
[37]
  SILAC ratio inhibitor/DMSO: 1.3 (inactive)
[38]
  SILAC ratio inhibitor/DMSO: 1.2 (inactive)
[39]
  SILAC ratio inhibitor/DMSO: 1.2 (inactive)
[40]
  SILAC ratio inhibitor/DMSO: 1.3 (inactive)
[41]
  SILAC ratio inhibitor/DMSO: 1.6 (inactive)
[42]
  SILAC ratio inhibitor/DMSO: 1.3 (inactive)
